Assay results as given in ChEMBL document CHEMBL2157865, “Novel 3-substituted-1-aryl-5-phenyl-6-anilinopyrazolo[3,4-d]pyrimidin-4-ones: docking, synthesis and pharmacological evaluation as a potential anti-inflammatory agents” (Bioorg Med Chem Lett, 2012).

Assays:
[1] = tested on: Rattus norvegicus; assay: Toxicity in Wistar albino rat assessed as ulcer index at 75 mg/kg/day, po administered for 4 days measured after 12 hrs fasting post-last dose; format: organism-based; parameters: route oral; details: in vivo
Procedure, shortened: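 Male Wistar albino rats, 170–200 g, six per group, with control and standard groups. Compounds suspended in 1% w/v Tween 80 in water and dosed orally at 75 mg/kg/day on all 4 days. Rats fasted 12 h after last dose, then decapitated. Stomach opened along greater curvature and washed with distilled water and Krebs solution. Gastric lesions counted and ulcer index calculated per Szelenyi and Thiemer.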

[2] = tested on: Rattus norvegicus; assay: Antiinflammatory activity in Wistar albino rat assessed as inhibition of carrageenan-induced paw edema at 25 mg/kg, po after 1 hr (reference value: 0.85 +/- 0.01%); format: functional
[3] = tested on: Rattus norvegicus; assay: Antiinflammatory activity in Wistar albino rat assessed as inhibition of carrageenan-induced paw edema at 25 mg/kg, po after 2 hrs (reference value: 1.11 +/- 0.02%); format: functional
[4] = tested on: Rattus norvegicus; assay: Antiinflammatory activity in Wistar albino rat assessed as inhibition of carrageenan-induced paw edema at 25 mg/kg, po after 3 hrs (reference value: 1.08 +/- 0.41%); format: functional

Row | SMILES | UI [1] | inhibition in vivo at 25 mg/kg [2] [%] | inhibition in vivo at 25 mg/kg [3] [%] | inhibition in vivo at 25 mg/kg [4] [%]
1 | Cc1ccc(Nc2nn(-c3ccccc3)c3nc(Nc4ccccc4)n(-c4ccccc4)c(=O)c23)cc1 | 3.2 | 55.7 | 53.4 | 32.9
2 | NS(=O)(=O)c1ccc(-n2nc(Nc3ccc(Cl)cc3)c3c(=O)n(-c4ccccc4)c(Nc4ccccc4)nc32)cc1 |  | 69.8 | 56.3 | 38.3
3 | CSc1nn(-c2ccc(S(N)(=O)=O)cc2)c2nc(Nc3ccccc3)n(-c3ccccc3)c(=O)c12 | 7.83 | 68.8 | 54.1 | 35.2
4 | O=c1c2c(Nc3ccc(Cl)cc3)nn(-c3ccccc3)c2nc(Nc2ccccc2)n1-c1ccccc1 |  | 47.5 | 44 | 28.6
5 | O=c1c2c(Nc3ccccc3)nn(-c3ccccc3)c2nc(Nc2ccccc2)n1-c1ccccc1 |  | 48.1 | 43.4 | 17.1
6 | NS(=O)(=O)c1ccc(-n2nc(Nc3ccc([N+](=O)[O-])cc3)c3c(=O)n(-c4ccccc4)c(Nc4ccccc4)nc32)cc1 |  | 67 | 55.3 | 39.1
7 | CSc1nn(-c2ccc([N+](=O)[O-])cc2)c2nc(Nc3ccccc3)n(-c3ccccc3)c(=O)c12 | 7.5 | 42.1 | 37.7 | 26.6
8 | Cc1ccc(Nc2nn(-c3ccc(S(N)(=O)=O)cc3)c3nc(Nc4ccccc4)n(-c4ccccc4)c(=O)c23)cc1 | 9.5 | 77 | 63.4 | 43.7
9 | O=c1c2c(Nc3ccc([N+](=O)[O-])cc3)nn(-c3ccc([N+](=O)[O-])cc3)c2nc(Nc2ccccc2)n1-c1ccccc1 |  | 23.9 | 19.4 | 16.8
10 | Cc1ccc(Nc2nn(-c3ccc([N+](=O)[O-])cc3)c3nc(Nc4ccccc4)n(-c4ccccc4)c(=O)c23)cc1 | 16.72 | 46.6 | 39.8 | 30.2
11 | O=c1c2c(Nc3ccc(Cl)cc3)nn(-c3ccc([N+](=O)[O-])cc3)c2nc(Nc2ccccc2)n1-c1ccccc1 |  | 39.6 | 39 | 20.6
12 | NS(=O)(=O)c1ccc(-n2nc(Nc3ccccc3)c3c(=O)n(-c4ccccc4)c(Nc4ccccc4)nc32)cc1 |  | 60.2 | 54.8 | 39.6
13 | O=C([O-])Cc1ccccc1Nc1c(Cl)cccc1Cl.[Na+] [DICLOFENAC SODIUM] | 39.17 | 75.8 | 57.2 | 42.8
14 | O=c1c2c(Nc3ccc([N+](=O)[O-])cc3)nn(-c3ccccc3)c2nc(Nc2ccccc2)n1-c1ccccc1 |  | 29.4 | 29 | 15.1
15 | O=c1c2c(Nc3ccccc3)nn(-c3ccc([N+](=O)[O-])cc3)c2nc(Nc2ccccc2)n1-c1ccccc1 |  | 43.9 | 40.8 | 14.1
16 | Cc1ccc(-c2cc(C(F)(F)F)nn2-c2ccc(S(N)(=O)=O)cc2)cc1 [CELECOXIB] | 9.58 | 78.1 | 58.6 | 39.6
17 | CSc1nn(-c2ccccc2)c2nc(Nc3ccccc3)n(-c3ccccc3)c(=O)c12 | 4.66 | 46.1 | 36.6 | 25.4
